Compound activity as filed in PubChem BioAssay.
CCR6 antagonist: CCR6 (human) receptor antagonism | P51684 | CHO-K1 CCR6 PathHunter beta-arrestin, luminescence, CCL20-stimulated | inhibition, % at 20 µM | actives 0.49% (n = 340,000) | AID 493098;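 active means compounds whose inhibition of the agonist-driven luminescence signal at 20 µM reaches about 50%, limit read from the data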;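 further: cells stimulated with CCL20 at 14 nM final; plate controls were DMSO with CCL20 for no effect and DMSO without agonist for full effect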
HTR2A ag: agonists of mouse serotonin 5-HT2A receptor (HTR2A); activation, % at 7.6 µM; AID 624169; CHO-K1 mHTR2A beta-arrestin complementation, luminescence; percent of 30 µM serotonin response; actives 0.66% (n = 360,000); P35363;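 active means activation above a run cutoff, the mean activation of all tested compounds plus 3 SD, cut at about 14% in these data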;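 further: 0% = plate median of compound wells and 100% = 30 µM serotonin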
APJ agonist: APJ receptor agonism; actives 0.11% (n = 330,000); CHO-K1 APJ PathHunter beta-arrestin, luminescence; 0% DMSO wells, 100% apelin; activation, % at 20 µM;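 active means activation more than six SD over the plate average, tested at 20 µM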;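 further: 0% = DMSO alone and 100% = apelin-13 at 10 nM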
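Material: engineered CHO-K1 APJ arrestin reporter cells; amount: 1000 CHO-K1 reporter cells seeded per well; incubation: compound stimulation 90 min at 25 °C, detection 60 min; signal: luminescent beta-gal fragment complementation, chemiluminescent substrate; read-out basis: APJ agonist activity; controls: DMSO-only wells as negative, 10 nM Apelin-13 as positive control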
CXCR6 inh: inhibitors of human CXCR6 receptor; inhibition, % at 20 µM; actives 0.36% (n = 360,000); CHO-K1 PathHunter CXCR6 beta-arrestin, luminescence; AID 602244; O00574; in the data active means inhibition above about 34%, passing the limit was not always enough;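 further: antagonist mode with CXCL16 agonist at 10 nM final; 0% = 10 nM CXCL16 with DMSO and 100% = unstimulated wells without agonist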
Target sequence (O00574 whole entry, looked up): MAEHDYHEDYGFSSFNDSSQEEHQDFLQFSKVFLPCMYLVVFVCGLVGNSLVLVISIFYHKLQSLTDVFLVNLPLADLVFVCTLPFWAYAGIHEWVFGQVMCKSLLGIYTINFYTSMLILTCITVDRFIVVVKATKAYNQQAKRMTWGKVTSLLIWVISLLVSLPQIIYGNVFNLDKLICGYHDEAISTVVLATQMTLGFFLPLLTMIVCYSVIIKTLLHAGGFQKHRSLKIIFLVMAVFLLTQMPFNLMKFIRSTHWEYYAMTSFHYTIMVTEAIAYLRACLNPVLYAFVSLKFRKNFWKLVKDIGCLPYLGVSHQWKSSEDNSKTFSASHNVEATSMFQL
EBI2 antag: antagonists of human EBI2 receptor; P32249; EBI2 beta-arrestin recruitment, luminescence, 7a,25-OHC stimulated; inhibition, % at 5 µM; actives 0.81% (n = 360,000); in the data active means inhibition above about 38%;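 further: enzyme fragment complementation signal reports receptor beta-arrestin coupling in cells; 0% = agonist plus DMSO wells and 100% = wells without agonist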
APJ antagonist: APJ receptor antagonism. AID 2521. CHO-K1 APJ beta-arrestin complementation, luminescence. inhibition, % at 20 µM. P35414. actives 0.32% (n = 330,000);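 active means inhibition above about 40% at 20 µM, limit read from the data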;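 further: cells challenged with 10 nM apelin-13 agonist together with compound; plate controls were apelin-13 plus DMSO wells for no effect and DMSO wells lacking apelin-13 for full effect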
Starred values were filed as active, the others as inactive; · = no result given. Rows were chosen to be rich in hits. Some 2.1% of all compounds tested hit in one or more screens of this group.

SMILES | CCR6 antagonist | HTR2A ag | APJ agonist | CXCR6 inh | EBI2 antag | APJ antagonist
Cc1ccc(-n2sc3ccccc3c2=O)cc1S(=O)(=O)N1CCCCC1 | 55* | 17* | 2 | 20 | 43 | -12
CC(NC(=O)CN(C)CC(=O)Nc1ccc(Cl)cc1)c1ccc(F)cc1 (stereo unspecified) | 20 | -9 | -2 | 4 | -2 | -26
COc1ccc(N2C(=O)CC(Sc3nnnn3-c3ccc(F)cc3)C2=O)cc1 (stereo unspecified) | 96* | 4 | -2 | 102* | -1 | -34
CC1CCCN(C2=NC(=O)/C(=C/c3cn(-c4ccccc4)nc3-c3cccc(S(=O)(=O)N(C)C)c3)S2)C1 (stereo unspecified) | -7 | -4 | -1 | 17 | 68* | 7
N=c1c(C(=O)NCc2ccc(F)cc2)cc2c(=O)n3ccccc3nc2n1Cc1ccco1 | 33 | -3 | -6 | 23 | 2 | 49*
CCOc1nc(NCCC2=CCCCC2)nc(N2CCOCC2)n1 | 0 | -4 | -2 | 6 | 10 | 13
CCCCNc1cc(=O)n(C)c(=O)n1C | -4 | 15* | -4 | 4 | -6 | 3
O=C(Cn1cccc1C(=O)c1ccccc1)NCc1ccccc1Cl | 3 | 5 | 0 | 1 | 13 | 25
Cc1cc(/C=C(\C#N)C(=O)NCc2cccs2)c(C)n1-c1ccccc1F | 7 | -5 | -5 | 7 | 51* | 11
CCOc1ccccc1-c1c2cc(O)c(=O)cc-2oc2cc(O)c(O)cc12 | 56* | -3 | · | 27 | -1 | ·
COc1ccccc1NS(=O)(=O)c1cc([N+](=O)[O-])ccc1N/N=C/c1sc(N2CCOCC2)nc1-c1ccccc1 | 63* | 0 | · | 44* | 27 | ·
C#CC(=O)N(c1cccc(OC)c1)C(C(=O)NC1CCCC1)c1cccs1 (stereo unspecified) | 26 | -8 | 1 | 18 | 53* | 5
Cc1ccc(-c2noc(CSc3nnc(Cc4cccs4)n3-c3ccccc3)n2)cc1 | 34 | 21* | -2 | 18 | 10 | -49
COc1cc(S(=O)(=O)N(Cc2ccco2)C2CCCC2)ccc1-n1cnnn1 | -7 | 0 | -4 | 9 | 8 | 12
CC(=O)NC(=S)NNC(=O)CCc1ccccc1 | -1 | 3 | -4 | 17 | 0 | 23
COc1cccc(CN2CCN(Cc3cc(OC)c(OC)c(OC)c3)CC2)c1OC | 10 | 0 | 4 | -18 | 0 | 14
CCOc1ccc(NC(=O)c2ccc(S(=O)(=O)N(C)C)cc2)cc1 | 12 | -3 | 0 | -1 | 7 | 6
Cc1cccc(N2CCN(c3ccc(N4C(=O)CCCC4=O)cc3[N+](=O)[O-])CC2)c1C | 26 | -3 | -4 | -2 | 19 | 8
O=C(N/N=C1\C/C(=N\NC(=O)c2ccncc2)c2ccccc21)c1ccncc1 | 56* | -4 | 5 | 30 | -3 | -18
O=c1cc(N2CCN(c3ccc(F)cc3)CC2)[nH]c(=O)n1Cc1ccc(F)cc1 | 8 | -5 | 6 | 4 | -2 | -3
COc1cccc(/C=C2\SC(=S)N(CCCC(=O)N3CCCC3)C2=O)c1 | 11 | 2 | 1 | -2 | 1 | -9
COc1ccccc1C1NC(=O)NC(C)=C1C(=O)OCc1ccccc1 (stereo unspecified) | -2 | -3 | 3 | -2 | 7 | 12
Cc1occc1C(=O)N1CCN(c2ccccc2)CC1 | 0 | 0 | 2 | -6 | -1 | -16
Cn1c(=O)c2c(nc(Oc3ccccc3Cl)n2C)n(C)c1=O | 4 | 3 | · | -2 | 8 | ·
CCN(C(=S)Nc1ccc(OC(F)F)cc1)C1CCCCC1 | 8 | -3 | -4 | -8 | 47* | 0
O=C(NNC(=S)Nc1ccc(Br)cc1)c1ccc(N2CCOCC2)c([N+](=O)[O-])c1 | 46 | 1 | -5 | 21 | 12 | 32
Cc1ccccc1Oc1cc(-n2ncc(Cl)c(Cl)c2=O)ncn1 | 65* | 0 | · | 46* | 68* | ·
CCn1c(SC(C)C)nnc1-c1c[nH]c2ccccc12 | 0 | -4 | 6 | -8 | -4 | 1
COc1ccc(-c2csc(NC(=O)C3CSC4(C)CCC(=O)N34)n2)cc1OC (stereo unspecified) | -5 | -2 | 22 | -5 | -7 | 6
